Source: PubChem
A selection: hits, their analogues and other compounds. The true share with any hit is near 2.2%.
b-catenin transl – modulators of beta-catenin nuclear translocation | HeLa beta-catenin nuclear translocation, immunofluorescence imaging | nuclear translocation activity, % at 5 µM | actives 0.3% (n = 190,000) | AID 1665;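 active = nuclear translocation activity above 50% at 5 µM, with a well cell count of 50 or more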;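 note: per-cell ratio of nuclear to cytoplasmic median beta-catenin stain intensity; plate controls were DMSO negative control for no effect and GSK-3 inhibitor IX positive control for full effect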
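Test system: human HeLa cells, endogenous beta-catenin. Times: 24 h compound exposure, 37°C. Measured by: beta-catenin immunofluorescence imaging with DAPI.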
BaF3 parental – parental Ba/F3 viability inhibition as JAK2V617F counter-screen; inhibition, % at 5.6 µM; CellTiter-Glo ATP luminescence; AID 1486; actives 1.1% (n = 220,000);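 active = inhibition above a per-campaign cutoff, the mean inhibition of all tested compounds plus 3 SD, cut at about 27% in these data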;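 note: 0% = DMSO wells and 100% = JAK Inhibitor I control wells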
MT stabilizer – microtubule stabilizers in HeLa cells | HeLa tubulin immunostaining HCS, 24 h; share of cells brighter than vehicle mean+2SD | % tubulin-high responders, % at 10 µM | actives 0.83% (n = 200,000) | AID 2205;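 active = plate Z-score above 3 for both tubulin-high and condensed-nucleus cell shares, with cell loss under 80%, at 10 µM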;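 note: anti alpha tubulin signal scored within the nucleus-defined area of each cell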
APP transl inh – APP translation inhibition | SH-SY5Y APP 5'UTR-luciferase reporter, luminescence | inhibition, % at 2 µM | actives 0.82% (n = 190,000);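 active = inhibition above a set limit, derived from the sample mean plus 3 SD, cut at about 45% in these data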
Ba/F3 V617F tox – lowers viability of Ba/F3 cells expressing EpoR and JAK2V617F. inhibition, % at 5.6 µM. actives 1.1% (n = 220,000). ATP luminescence;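 active = inhibition above the campaign mean plus 3 SD over all tested compounds, cut at about 24% in these data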;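 note: cytokine-independent growth of Ba/F3 cells driven by EpoR plus mutant JAK2; 0% = DMSO-treated cells and 100% = JAK inhibitor I control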
IEC-6 tox – kills IEC-6 intestinal cells in KLF5 counter-screen | actives 0.78% (n = 290,000) | IEC-6 cytotoxicity, luminescence viability | inhibition, % at 5 µM;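 note: 0% = plate median of test compound wells and 100% = cytotoxic reference compound wells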
IEC-6 cytotox cf – confirmation of cytotoxic compounds in rat IEC-6 intestinal epithelial cells. shares compounds with IEC-6 tox. IEC-6 rat intestinal epithelial viability, luminescence. inhibition, % at 5 µM. actives 63% (n = 1,900);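 note: 0% = vehicle and 100% = reference cytotoxic drug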
Numbers without * were called inactive; / = no result given. Cut-off read from the data, not from the text of the source, unless noted: active = inhibition above about 22%; inactive = the rest.

SMILES | b-catenin transl | BaF3 parental | MT stabilizer | APP transl inh | Ba/F3 V617F tox | IEC-6 tox | IEC-6 cytotox cf
CCN1/C(=C/c2ccc3cc(C)cc(C)c3[n+]2CC)Sc2cc(C)ccc21 | 3.0 | 86.2* | 12.7 | 61.4* | 100.6* | 43.0* | 37.2*
Cc1cc(OCC(=O)NNC(=O)c2cccs2)ccc1Br | / | / | / | / | / | 7.2 | /
COc1cccc2cc(-c3cn4ccc(C)cc4n3)c(=O)oc12 | / | 5.1 | 2.4 | -87.3 | 0.6 | -4.4 | /
O=C(CSc1ncnc2nc[nH]c12)c1ccc(Cl)cc1 | / | / | / | / | / | 41.1* | 23.3*
COc1cc(Cl)ccc1OCc1cc(C(=O)N2C[C@]3(C)C[C@H]2CC(C)(C)C3)no1 | / | / | / | / | / | 4.6 | /
O=C(OCn1ncc(Br)c(Br)c1=O)c1ccc(F)cc1 | 5.9 | 92.8* | 1.3 | 95.5* | 84.7* | 36.1* | 62.4*
O=C(Nc1ccccc1SCC1CSc2nc3ccccc3c(=O)n21)c1cccc(Cl)c1 (stereo not given) | 10.0 | 4.7 | 1.4 | -1.2 | 3.5 | 69.4* | 41.8*
CCOC(=O)c1[nH]c(C)c(C(=O)N2CCc3ccccc32)c1C | 83.1* | 84.9* | 28.5* | 96.1* | 80.6* | 92.2* | 55.0*
Cc1cc(=O)oc2c(C)c(OCC(=O)N3CCN(c4cccc(Cl)c4)CC3)ccc12 | / | / | / | / | / | -2.2 | /
Cc1nc(NC(=O)c2ccco2)sc1C(=O)O | / | / | / | / | / | 35.2* | 27.0*
CCC[C@@H](CN[C@@H](CNC)C(C)C)NCCCCc1ccccc1 | / | / | / | / | / | 43.9* | 66.1*
CC(/C=N/NC(=O)c1n[nH]c2c1CCC2)=C\c1ccccc1 | 214.7* | 79.7* | 10.5 | 94.3* | 82.9* | 85.5* | 62.2*
O=C(c1ccc(Cl)cc1)C(CN1CCCC1)c1ccccc1 (stereo not given) | / | / | / | / | / | 14.2 | /
CNC(=O)c1c(C)nn(-c2ccc(F)c(Cl)c2)c1-c1cc(C)on1 | -2.3 | -3.8 | / | / | 0.2 | -3.8 | /
Cn1cc(Cl)c(/C=C(\C#N)S(=O)(=O)c2ccccc2)n1 | 0.4 | -0.4 | / | / | -3.8 | -2.1 | /
Cc1cc(NC(=O)CSc2nc3c(C)cccc3cc2C#N)no1 | / | / | / | / | / | 22.8* | 17.8
CCOc1cnn(-c2ccccc2)c(=O)c1Cl | / | / | / | / | / | -1.2 | /
COc1ccccc1C(CNc1ccc(S(=O)(=O)N2CCCC2)cc1[N+](=O)[O-])N(C)C (stereo not given) | / | / | / | / | / | 22.0* | 8.5
COC(=O)c1[nH]c2c(c1C)C(=O)CC(c1ccc(OC)c(OC)c1)C2 (stereo not given) | / | / | / | / | / | 10.0 | /
O=[N+]([O-])c1ccc2c(OCc3nnc(-c4ccccc4Br)o3)ncnc2c1 | -0.6 | -3.5 | / | / | 0.5 | 0.7 | /
O=C(Nc1nc(-c2ccccn2)cs1)c1ccc(Br)s1 | 3.3 | 5.1 | 3.7 | 25.1 | 2.1 | 30.1* | 69.8*
CCOc1ccccc1C1CC(=O)Nc2cc(OC)c(OC)c(OC)c21 (stereo not given) | -3.1 | 1.8 | 3.0 | -5.3 | -0.6 | -4.3 | /
CNc1nc2cc([N+](=O)[O-])c([N+](=O)[O-])cc2nc1NC | 0.0 | 68.6* | 5.5 | -18.3 | 75.1* | 39.5* | 33.7*
CC(=O)N1CCN(c2ccc(NC(=O)c3ccco3)cc2Cl)CC1 | / | / | / | / | / | 4.3 | /
Cc1cccc(N2CCN(C(=O)c3ccncc3)CC2C)c1 (stereo not given) | 0.2 | 7.1 | 13.5 | -1.3 | -0.3 | 6.3 | /
SMILES | b-catenin transl | BaF3 parental | MT stabilizer | APP transl inh | Ba/F3 V617F tox | IEC-6 tox | IEC-6 cytotox cf
COc1ccc(OC)c(C(c2c(O)nc(SC)[nH]c2=O)c2c(O)nc(SC)[nH]c2=O)c1 | / | / | / | / | / | -3.7 | /
COc1ccc(NC(=S)NNC(=O)c2ccccc2OC(F)F)cc1 | 15.5 | 55.4* | 36.0* | 25.8 | 76.5* | 38.8* | 22.6*
COc1ccc(NS(=O)(=O)c2cc(C)ccc2NC(=O)c2cc(C)oc2C)cc1 | / | 78.7* | 20.7* | 95.2* | 75.1* | 81.8* | 62.2*
COc1ccc(-c2nn(-c3ccccc3)cc2/C=N/NC(N)=S)cc1OC | / | 82.5* | 27.4* | 95.1* | 82.1* | 72.0* | 61.7*
COCCCN=C1NN=C(c2cc(C)n(-c3ccccc3)c2C)CS1 | 0.0 | 4.3 | 2.9 | -3.7 | -1.0 | 1.3 | /
COc1cc2ncnc(NCc3cccc(F)c3F)c2cc1OC | / | / | / | / | / | 35.4* | 28.2*
CC(=O)NC(c1ccc(C(C)C)cc1)c1ccc2cccnc2c1O (stereo not given) | / | / | / | / | / | 69.7* | 82.8*
COc1ccccc1C1CC(=O)Nc2cc(C)c(C)cc21 (stereo not given) | / | / | / | / | / | 36.3* | 5.9
S=c1[nH]nc(C(c2ccccc2)C2CCCCC2)o1 (stereo not given) | -1.2 | 0.3 | / | / | -1.8 | -2.8 | /
Cc1nnc(N/N=C/c2c(Cl)cccc2Cl)n1N | 0.5 | 0.2 | / | 4.0 | -1.0 | 101.8* | -12.7
COCCCNC(=O)c1c(N)n(-c2ccc3c(c2)OCO3)c2nc3ccccc3nc12 | / | 6.9 | 3.2 | 10.2 | 1.2 | 10.3 | /
COc1ccc(C(c2c(O)ccc3ccccc23)N2CCOCC2)c(OC)c1 (stereo not given) | -2.3 | 0.1 | 2.0 | -74.0 | -1.1 | 35.0* | -1.4
COc1ccc(/C=C/C(=O)O)cc1S(=O)(=O)NCc1ccco1 | 0.2 | -1.1 | / | / | -5.5 | -1.5 | /
CC(Sc1ccc([N+](=O)[O-])cn1)C(=O)Nc1nccs1 (stereo not given) | / | / | / | / | / | 1.9 | /
Oc1c(C(Nc2ccccn2)c2cccnc2)cc(Cl)c2cccnc12 (stereo not given) | 0.0 | 3.6 | 2.9 | 30.0 | -3.8 | 1.2 | /
COc1ccccc1C(=O)NNC(=S)NC(=O)c1cccs1 | / | / | / | / | / | 47.7* | 28.0*
CCOC(=O)c1[nH]c(C)c(C(=O)c2cc(F)ccc2F)c1C | 55.3* | 78.0* | 12.7 | 95.1* | 63.0* | 87.7* | 64.6*
CCOC(=O)c1[nH]c2c(c1C)C(=O)CC(c1ccc(OCC)c(OC)c1)C2 (stereo not given) | -1.0 | 6.2 | 1.8 | 5.3 | -2.0 | 0.1 | /
O=C(NCCN1CCOCC1)c1cc(Cl)ccc1Cl | / | / | / | / | / | 1.5 | /
S=c1nc(NCCc2ccccc2Cl)c2ccccc2[nH]1 | / | / | / | / | / | 23.8* | 13.7
COc1cc(C(=O)NCC(=O)N2CCN(S(=O)(=O)c3cc(C)ccc3C)CC2)cc(OC)c1OC | / | / | / | / | / | 29.8* | 17.2
CCOC(=O)C1CCCN(Cc2cc(=O)oc3cc(C)ccc23)C1 (stereo not given) | -0.7 | 3.8 | 2.9 | -25.3 | -0.4 | -10.4 | /
CCc1ccc(C2=Nn3c(nnc3-c3cccs3)SC2)cc1 | 0.4 | 4.2 | 2.9 | -1.3 | -2.3 | 51.7* | 34.7*
CCN(CC)c1ccc2c(Cl)c(Br)c(=O)oc2c1 | / | 2.9 | 16.2 | 5.1 | 1.5 | 49.5* | 27.0*
CCN1CCN(c2ccc(S(=O)(=O)N3CCCCC3)cc2NC(=O)COc2ccc(F)cc2Cl)CC1 | / | / | / | / | / | 3.5 | /
COc1cc2ncnc(NCc3ccccc3F)c2cc1OC | / | / | / | / | / | 28.5* | 33.2*
CCOC(=O)c1[nH]c2c(c1C)C(=O)CC(c1ccc(F)cc1)C2 (stereo not given) | 76.3* | 56.0* | 8.6 | 92.5* | 56.0* | 42.2* | 59.7*
